Results reported in ChEMBL document CHEMBL3526074, “Effects of the CYP2B6*6 allele on catalytic properties and inhibition of CYP2B6 in vitro: implication for the mechanism of reduced efavirenz metabolism and other CYP2B6 substrates in vivo” (Drug Metab Dispos, 2012).

Columns and labels:
Type in all cases: ADME
[1] = Inhibition of CYP2B6 variant in human liver microsomes harboring CYP2B6*6/*6 genotype assessed as 8-hydroxyefavirenz formation using efavirenz as substrate after 15 mins by LC/MS/MS analysis
[2] = Inhibition of CYP2B6 variant in human liver microsomes harboring CYP2B6*1/*1 genotype assessed as 8-hydroxyefavirenz formation using efavirenz as substrate after 15 mins by LC/MS/MS analysis
[3] = Inhibition of CYP2B6 variant in human liver microsomes harboring CYP2B6*1/*6 genotype assessed as 8-hydroxyefavirenz formation using efavirenz as substrate after 15 mins by LC/MS/MS analysis
[4] = Drug metabolism in human liver microsomes harboring CYP2B6*6/*6 genotype assessed as CYP2B6 variant-mediated 8-hydroxyefavirenz metabolite formation after 15 mins by LC/MS/MS analysis; conditions: 0.25 h
How it was run: (§1)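 Genotyped human liver microsomes (5 donors per genotype), 0.25 mg/ml, with efavirenz 1–200 µM in 200 mM potassium phosphate pH 7.4. Prewarmed 5 min at 37°C, started with NADPH-regenerating system, 15 min, stopped on ice with acetonitrile. 8-hydroxyefavirenz measured by LC/MS/MS, duplicate incubations. Km and Vmax from single-site Michaelis-Menten nonlinear fit; Clint = Vmax/Km; mean ± S.D. across 5 HLMs.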

[5] = Drug metabolism in microsomes expressing CYP2B6.1 (unknown origin) assessed as enzyme-mediated 8-hydroxyefavirenz metabolite formation after 15 mins by HPLC/UV system in presence of Cyt b5 coexpression; conditions: human, 0.25 h
How it was run: (§2)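 cDNA-expressed CYP2B6.1 or CYP2B6.6 microsomes coexpressing POR and Cyt b5 (15 pmol), with efavirenz 1–200 µM, NADPH-regenerating system and pH 7.4 phosphate buffer, 15 min at 37°C. 8-hydroxyefavirenz by HPLC, rate per pmol P450. Kinetic constants from single-site Michaelis-Menten fit; three replicates, mean ± S.D.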

[6] = Drug metabolism in human liver microsomes harboring CYP2B6*1/*1 genotype assessed as CYP2B6 variant-mediated 8-hydroxyefavirenz metabolite formation measured per mg protein after 15 mins by LC/MS/MS analysis; conditions: 0.25 h; how it was run: as §1
[7] = Drug metabolism in microsomes expressing CYP2B6.6 (unknown origin) assessed as enzyme-mediated 8-hydroxyefavirenz metabolite formation after 15 mins by HPLC/UV system in absence of Cyt b5 coexpression; conditions: human, 0.25 h
How it was run: (§3)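 Microsomes with cDNA-expressed CYP2B6.1 or CYP2B6.6 plus POR, no Cyt b5 (15 pmol P450). Efavirenz 1–200 µM in 200 mM phosphate pH 7.4 with NADPH-regenerating system, 15 min at 37°C. 8-hydroxyefavirenz by HPLC, rate per pmol P450.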

[8] = Drug metabolism in human liver microsomes harboring CYP2B6*1/*6 genotype assessed as intrinsic clearance for CYP2B6 variant-mediated 8-hydroxyefavirenz metabolite formation measured per mg protein after 15 mins by LC/MS/MS analysis; conditions: 0.25 h; how it was run: as §1
[9] = Drug metabolism in microsomes expressing CYP2B6.1 (unknown origin) assessed as enzyme-mediated 8-hydroxyefavirenz metabolite formation measured per pmol of P450 after 15 mins by HPLC/UV system in presence of Cyt b5 coexpression; conditions: human, 0.25 h; how it was run: as §2
[10] = Drug metabolism in human liver microsomes harboring CYP2B6*1/*1 genotype assessed as intrinsic clearance for CYP2B6 variant-mediated 8-hydroxyefavirenz metabolite formation measured per mg protein after 15 mins by LC/MS/MS analysis; conditions: 0.25 h; how it was run: as §1
[11] = Drug metabolism in microsomes expressing CYP2B6.1 (unknown origin) assessed as enzyme-mediated 8-hydroxyefavirenz metabolite formation after 15 mins by HPLC/UV system in absence of Cyt b5 coexpression; conditions: human, 0.25 h; how it was run: as §3
[12] = Drug metabolism in microsomes expressing CYP2B6.6 (unknown origin) assessed as enzyme-mediated 8-hydroxyefavirenz metabolite formation measured per pmol of P450 after 15 mins by HPLC/UV system in absence of Cyt b5 coexpression; conditions: human, 0.25 h; how it was run: as §3
[13] = Drug metabolism in human liver microsomes harboring CYP2B6*6/*6 genotype assessed as CYP2B6 variant-mediated 8-hydroxyefavirenz metabolite formation measured per mg protein after 15 mins by LC/MS/MS analysis; conditions: 0.25 h; how it was run: as §1
[14] = Drug metabolism in human liver microsomes harboring CYP2B6*1/*6 genotype assessed as CYP2B6 variant-mediated 8-hydroxyefavirenz metabolite formation after 15 mins by LC/MS/MS analysis; conditions: 0.25 h; how it was run: as §1
[15] = Drug metabolism in human liver microsomes harboring CYP2B6*1/*6 genotype assessed as CYP2B6 variant-mediated 8-hydroxyefavirenz metabolite formation measured per mg protein after 15 mins by LC/MS/MS analysis; conditions: 0.25 h; how it was run: as §1
[16] = Drug metabolism in human liver microsomes harboring CYP2B6*6/*6 genotype assessed as intrinsic clearance for CYP2B6 variant-mediated 8-hydroxyefavirenz metabolite formation measured per mg protein after 15 mins by LC/MS/MS analysis; conditions: 0.25 h; how it was run: as §1
[17] = Drug metabolism in microsomes expressing CYP2B6.6 (unknown origin) assessed as enzyme-mediated 8-hydroxyefavirenz metabolite formation after 15 mins by HPLC/UV system in presence of Cyt b5 coexpression; conditions: human, 0.25 h; how it was run: as §2
[18] = Drug metabolism in microsomes expressing CYP2B6.6 (unknown origin) assessed as enzyme-mediated 8-hydroxyefavirenz metabolite formation measured per pmol of P450 after 15 mins by HPLC/UV system in presence of Cyt b5 coexpression; conditions: human, 0.25 h; how it was run: as §2
[19] = Drug metabolism in microsomes expressing CYP2B6.1 (unknown origin) assessed as enzyme-mediated 8-hydroxyefavirenz metabolite formation measured per pmol of P450 after 15 mins by HPLC/UV system in absence of Cyt b5 coexpression; conditions: human, 0.25 h; how it was run: as §3
[20] = Drug metabolism in human liver microsomes harboring CYP2B6*1/*1 genotype assessed as CYP2B6 variant-mediated 8-hydroxyefavirenz metabolite formation after 15 mins by LC/MS/MS analysis; conditions: 0.25 h; how it was run: as §1

Km [4] [µM]	Km [5] [µM]	Vmax [6] [pmol/min]	Km [7] [µM]	CLH [8] [µL/min/mg]	Vmax [9] [pmol/min]	CLH [10] [µL/min/mg]	Km [11] [µM]	Vmax [12] [pmol/min]	Vmax [13] [pmol/min]	Km [14] [µM]	Vmax [15] [pmol/min]	CLH [16] [µL/min/mg]	Km [17] [µM]	Vmax [18] [pmol/min]	Vmax [19] [pmol/min]	Km [20] [µM]	SMILES	IC50 [1] [nM]	IC50 [2] [nM]	Ki [3] [nM]
–	–	–	–	–	–	–	–	–	–	–	–	–	–	–	–	–	COC(=O)[C@H](c1ccccc1Cl)N1CCc2sccc2C1 [CLOPIDOGREL]	50	140	–
–	–	–	–	–	–	–	–	–	–	–	–	–	–	–	–	–	C[C@@H](c1ncncc1F)[C@](O)(Cn1cncn1)c1ccc(F)cc1F [VORICONAZOLE]	160	400	1550
24	3.4	87.1	8.8	6.4	1.02	14.5	3.2	1.61	25	15.2	100.6	2.4	6.2	0.95	1.21	11.2	O=C1Nc2ccc(Cl)cc2[C@@](C#CC2CC2)(C(F)(F)F)O1 [EFAVIRENZ]	–	–	–
